Results on 9 compounds are retold here after ChEMBL document CHEMBL3600329, “Synthesis, biological profiling and mechanistic studies of 4-aminoquinoline-based heterodimeric compounds with dual trypanocidal-antiplasmodial activity” (Bioorg Med Chem, 2015).

Data set [1] in a line: Inhibition of beta-haematin formation by microplate reader analysis relative to hemin. It counts as physicochemical. An outline of the steps:
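Haemin chloride (8 mM stock in DMSO) mixed with serial compound dilutions (0.5-32 mM) in 25% DMSO; formation initiated with 8 M acetate buffer pH 5.0, 18 h at 37 °C. Pellets washed with DMSO, β-haematin dissolved in 0.1 M NaOH, OD 400 nm read versus drug-free controls; BHIA50 expressed as compound equivalents relative to haemin, by linear regression.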

For data set [2], the system named is Trypanosoma brucei. The data set is described as follows: Trypanocidal activity against bloodstream form of Trypanosoma brucei 221 assessed as inhibition of parasite growth at pH 7.4 after 48 hrs by Spectramax plate reader analysis. Type of data set: functional, organism-based. Conditions: Trypanosoma brucei, 221, 48 h. An outline of the steps:
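Bloodstream-form T. brucei strain 221 grown at 37 °C in modified Iscove's medium; log-phase cells diluted to 0.25 × 10^5 mL⁻¹, exposed to a range of compound concentrations in triplicate at 37 °C. Resazurin added after 48 h, read after a further 16 h. IC50 and IC90 = concentrations inhibiting growth 50% and 90%; mean of triplicate experiments ± SEM.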

The test system of a further data set is Plasmodium falciparum. The data set is described as follows: Antiplasmodial activity against chloroquine-resistant Plasmodium falciparum K1 infected in human A+ erythrocytes assessed as inhibition of parasite growth after 48 hrs by LDH assay. It counts as functional, organism-based. Conditions: K1, 48 h. In a few lines:
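Ring-stage cultures in human A+ erythrocytes (RPMI 1640, A+ serum, D-glucose), 2.5% haematocrit, 1% parasitaemia; twofold serial dilutions in duplicate, DMSO ≤0.5% final. 48 h at 37 °C under 93% N2/3% O2/4% CO2. Growth read as lactate dehydrogenase activity (APAD, lactate, diaphorase, NBT; 550 nm); % inhibition vs controls; IC50 by linear regression; mean of triplicate experiments.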

For the next data set, the system named is L6. The data set is described as follows: Cytotoxicity against rat L6 cells assessed as inhibition of cell growth after 6 days by Spectramax fluorescence plate reader analysis. It counts as cell-based. As to conditions: L6, 144 h. An outline of the steps: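 L6 rat skeletal myoblasts seeded at 1×10^4 mL⁻¹ in growth medium containing a range of compound concentrations, incubated 6 days at 37 °C; resazurin added, fluorescence read after a further 8 h. IC50 = concentration inhibiting growth by 50%; mean of triplicate experiments ± SEM.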

Data set [3] can be described thus: Selectivity index, ratio of IC50 for rat L6 cells to IC50 for bloodstream form of Trypanosoma brucei 221. As to conditions: read-out: Ratio IC50. Type of data set: toxicity, cell-based. In a few lines:
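IC50 ratio, L6 over T. brucei. L6 cells seeded at 1×10^4 mL⁻¹ with compound, 6 days at 37 °C, then resazurin, 8 h more, fluorescence read. Log-phase bloodstream T. brucei 221 in modified Iscove's medium at 0.25 × 105 mL⁻¹, compound range in triplicate, 37 °C; resazurin at 48 h, read after 16 h more.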

A short description of data set [4]: Selectivity index, ratio of IC50 for rat L6 cells to IC50 for chloroquine-resistant Plasmodium falciparum K1. As to conditions: read-out: Ratio IC50. Type of data set: toxicity, cell-based. An outline of the steps: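 IC50 ratio, L6 over P. falciparum K1. L6 cells seeded at 1×10^4 mL⁻¹ with compound, 6 days at 37 °C, resazurin added, fluorescence after 8 h. Parasites in A+ erythrocytes (2.5% haematocrit, 1% parasitaemia) with twofold dilutions, 48 h at 37 °C in low-oxygen gas; growth read by LDH activity at 550 nm.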

In the next data set the target is Trypanothione reductase (Trypanosoma brucei brucei, UniProt P39051). The data set is described as follows: Inhibition of Trypanosoma brucei recombinant Trypanothione reductase assessed as decrease in (T[SH]2) formation using trypanothione disulfide as substrate after 15 mins by colorimetric analysis.
Trypanothione reductase, sequence (P39051 whole entry): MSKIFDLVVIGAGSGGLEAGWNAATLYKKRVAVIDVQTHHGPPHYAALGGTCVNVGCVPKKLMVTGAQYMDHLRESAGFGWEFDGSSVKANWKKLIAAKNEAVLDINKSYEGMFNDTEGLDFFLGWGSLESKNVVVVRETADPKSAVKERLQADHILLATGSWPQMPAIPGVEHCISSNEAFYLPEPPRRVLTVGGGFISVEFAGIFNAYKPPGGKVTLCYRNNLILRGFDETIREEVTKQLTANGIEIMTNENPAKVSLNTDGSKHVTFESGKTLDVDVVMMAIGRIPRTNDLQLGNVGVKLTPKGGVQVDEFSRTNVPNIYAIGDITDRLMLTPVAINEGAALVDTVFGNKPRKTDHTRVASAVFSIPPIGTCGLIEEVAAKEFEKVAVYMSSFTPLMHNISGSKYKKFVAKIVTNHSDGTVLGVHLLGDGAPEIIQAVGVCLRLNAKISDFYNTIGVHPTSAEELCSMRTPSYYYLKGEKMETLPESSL
The test system of data set [5] is Trypanosoma brucei. The data set is described as follows: Selectivity index, ratio of IC50 for inhibition of Trypanosoma brucei recombinant Trypanothione reductase to IC50 for trypanocidal activity against bloodstream form of Trypanosoma brucei 221.
A further data set has as its target Acetylcholinesterase (Homo sapiens, UniProt P22303). The data set is described as follows: Inhibition of human recombinant AChE using acetylthiocholine iodide as substrate preincubated with enzyme for 20 mins prior to substrate addition by Ellman's method. An outline of the steps: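 Ellman assay in 0.1 M phosphate buffer pH 8.0 with hAChE 0.02 u/mL and 333 µM DTNB. At least 10 inhibitor concentrations, in duplicate, preincubated 20 min at 37 °C. Then 450 µM acetylthiocholine iodide, 5 min at 37 °C; absorbance at 414 nm against an uninhibited sample. IC50 by non-linear regression; mean ± S.E.M. of at least 4 experiments.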

Data set [6] is described as follows: Permeability by PAMPA-BBB assay. It counts as ADME. As to conditions: read-out: Peff. In a few lines:
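Parallel artificial membrane permeation through porcine brain lipid extract, using PBS:EtOH 70:30; effective permeability Pe reported as mean ± SD of three independent experiments.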

Acetylcholinesterase, sequence (P22303 whole entry): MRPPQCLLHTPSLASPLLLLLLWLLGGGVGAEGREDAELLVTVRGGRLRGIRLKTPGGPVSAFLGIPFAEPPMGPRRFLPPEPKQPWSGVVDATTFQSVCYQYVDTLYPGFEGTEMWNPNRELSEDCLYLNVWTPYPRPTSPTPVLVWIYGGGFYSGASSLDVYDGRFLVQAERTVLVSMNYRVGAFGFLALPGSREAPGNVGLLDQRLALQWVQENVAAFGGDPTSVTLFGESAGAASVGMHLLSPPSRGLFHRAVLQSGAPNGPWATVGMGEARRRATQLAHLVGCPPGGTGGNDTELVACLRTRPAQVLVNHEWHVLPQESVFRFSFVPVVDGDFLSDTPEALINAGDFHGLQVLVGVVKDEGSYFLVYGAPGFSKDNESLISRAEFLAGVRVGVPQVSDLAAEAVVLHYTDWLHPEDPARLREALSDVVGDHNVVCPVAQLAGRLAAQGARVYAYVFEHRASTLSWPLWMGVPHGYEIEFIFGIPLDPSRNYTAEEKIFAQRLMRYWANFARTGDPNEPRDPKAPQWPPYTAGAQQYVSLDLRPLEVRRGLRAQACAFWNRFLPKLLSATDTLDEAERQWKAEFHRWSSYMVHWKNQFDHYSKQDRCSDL

`CCN(CC)CCCC(C)Nc1ccnc2cc(Cl)ccc12` (stereo not drawn) [CHLOROQUINE]: the IC50 in data set [1] is recorded as 0.14 equiv.
Regarding `CC1=CC2Cc3nc4cc(Cl)ccc4c(NCCCCCCCCNc4c5c(nc6ccccc46)CCCC5)c3C(C1)C2` (stereo not drawn), the IC50 stood at 150 nM in the data set on Trypanosoma brucei [2]; 390 nM in the data set on Plasmodium falciparum; 1110 nM in the data set with L6; 870 nM on Trypanothione reductase; 0.19 equiv in data set [1]. The 90% effect concentration (IC90) in the data set with Trypanosoma brucei [2] turned out to be 290 nM. For the same compound, the selectivity ratio in [3] was 7.4; in data set [4], 2.8. In addition, the Ratio IC50 in the data set on Trypanosoma brucei [5] is 6.
As to `CN(C)[C@@H]1C(O)=C(C(N)=O)C(=O)[C@@]2(O)C(O)=C3C(=O)c4c(O)cccc4[C@@](C)(O)[C@H]3C[C@@H]12` [TETRACYCLINE], the IC50 in data set [1] was greater than 4 equiv.
As to `CC1=CC2Cc3nc4cc(Cl)ccc4c(N)c3C(C1)C2` (stereo not drawn) [HUPRINE Y], the IC50 on Trypanothione reductase was 5000 nM; in data set [1], greater than 4 equiv. In addition, the Ratio IC50 in the data set on Trypanosoma brucei [5] turned out to be 8.2.
Consider `CC1=CC2Cc3nc4ccccc4c(NCCCCCCCCCCCCNc4c5c(nc6cc(Cl)ccc46)CCCC5)c3C(C1)C2` (stereo not drawn), for which the IC50 is 550 nM in the data set with Trypanosoma brucei [2], greater than 6900 nM with Plasmodium falciparum, 2740 nM with L6 and 3.66 nM at Acetylcholinesterase. In the data set with Trypanosoma brucei [2], the IC90 was found to be 750 nM. Moreover, the selectivity ratio is 5 in data set [3] and less than 0.4 in [4]. Further, the Papp in data set [6] is 11 ×10⁻⁶ cm/s.
On to `CC1=CC2Cc3nc4cc(Cl)ccc4c(NCCCCCCCCCCCCNc4c5c(nc6cc(Cl)ccc46)CCCC5)c3C(C1)C2` (stereo not drawn), for which the IC50 in the data set on Trypanosoma brucei [2] was 590 nM; in the data set on Plasmodium falciparum it was greater than 6600 nM; in the data set with L6, 5580 nM; at Acetylcholinesterase, 3.46 nM. Besides, the IC90 with Trypanosoma brucei [2] came out at 770 nM. Moreover, the selectivity ratio in data set [3] was 9.5; in [4], less than 0.85. Besides, the Papp in [6] worked out at 16.8 ×10⁻⁶ cm/s.
In the case of `COc1cc2c(cc1OC)CC(CC1CCN(CCCNc3c4c(nc5cc(Cl)ccc35)CC3C=C(C)CC4C3)CC1)C2` (stereo not drawn), the IC50 in the data set with Trypanosoma brucei [2] worked out at 170 nM; in the data set on L6, 2060 nM; at Trypanothione reductase, 4880 nM; in data set [1] it was 0.42 equiv. Besides, the concentration for an effect of 90% (IC90) with Trypanosoma brucei [2] came out at 350 nM. Besides, the selectivity ratio in data set [3] worked out at 12. Moreover, the Ratio IC50 in the data set with Trypanosoma brucei [5] was determined as 29.
Consider `CC1=CC2Cc3nc4cc(Cl)ccc4c(NCCCCCCCCCCCCNc4c5c(nc6ccccc46)CCCC5)c3C(C1)C2` (stereo not drawn), for which the IC50 was 350 nM in the data set on Trypanosoma brucei [2], greater than 6900 nM in the data set on Plasmodium falciparum, 1040 nM in the data set on L6 and 1.92 nM at Acetylcholinesterase. The IC90 in the data set with Trypanosoma brucei [2] is 520 nM. Further, the selectivity ratio in [3] is 3; in data set [4] it was less than 0.15. Also, in data set [6], the Papp amounted to 10.8 ×10⁻⁶ cm/s.
With `CC1=CC2Cc3nc4ccccc4c(NCCCCCCCCCCCCNc4c5c(nc6ccccc46)CCCC5)c3C(C1)C2` (stereo not drawn), the IC50 is 210 nM in the data set on Trypanosoma brucei [2], greater than 7300 nM in the data set on Plasmodium falciparum, less than 1000 nM in the data set with L6 and 10.1 nM on Acetylcholinesterase. The IC90 with Trypanosoma brucei [2] amounted to 280 nM. For the same compound, the selectivity ratio is less than 4.8 in data set [3] and less than 0.14 in data set [4]. Besides, the Papp in [6] was 7.3 ×10⁻⁶ cm/s.
